Unmarked numbers belong to inactive results. Records with an inconclusive call do not appear. The source made the active and inactive calls.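 How the source made its calls, unless noted: active means growth inhibition above 25% in both replicates, a cutoff set 3 SD above the mean; inconclusive means above 25% in only one replicate; inactive means the rest.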
Key:
[1] = OD615 S. cerevisiae growth inhibition, permissive medium, pilot counter-assay, permissive growth control for S. cerevisiae lifespan shortening project (AID 705); conditions: OD615, 24 h, at 10 µM, stronger effect = higher value
Outline: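 Timing: 24 h exposure, 30 °C / Material: Saccharomyces cerevisiae strain carrying genetically modified DeaD replicative-lifespan system / Signal: OD at 615 nm / Compound: 10 µM single dose, 0.25% DMSO / Medium: SC raffinose/galactose permissive medium / Evaluation: reduction in yeast growth (OD615)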

[2] = Restrictive medium S. cerevisiae growth inhibition, OD615, pilot screen of yeast lifespan reduction project, restrictive growth control (AID 706;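 active means growth inhibition above a set limit, 3 SD over mean compound inhibition, in both replicates, cut at about 43% in these data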;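 further: modified DeaD lifespan yeast strain shifted to restrictive glucose medium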); conditions: OD615, 48 h, at 10 µM, stronger effect = higher value
Outline: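 System: Engineered S. cerevisiae DeaD strain | Detection: OD615 | Buffer or medium: CSMM-D glucose medium | Doses: 10 µM compound, 0.25% DMSO | Timing: 4 h pre-growth plus 48 h compound exposure, 30 °C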

[3] = viability gain of MRP-1-high H69AR cells under doxorubicin, pilot screen, MRP-1 activator project, CellTiter-Glo, duplicate (AID 807;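 active means viability increase at or above a cutoff of the median across tested compounds plus 3 SD, cut at about 8.5% in these data, passing the limit was not always enough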;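 further: compound pretreatment 18-22 h then 72 h combined with doxorubicin; 0% = doxorubicin alone and 100% = vehicle without doxorubicin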); conditions: H69AR viability with doxorubicin, CellTiter-Glo luminescence; at 10 µM; stronger effect = higher value
[4] = growth suppression of beta-catenin knockout HCT116, pilot screen, human colon tumor cells (AID 823;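 active means cell viability at or below a set limit in both duplicate runs, the limit being the all-compound median minus 4 SD, cut at about 23% in these data, passing the limit was not always enough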;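 further: 0% = wells killed by 20 µM Hyamine and 100% = untreated DMSO cell wells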); conditions: CellTiter-Glo, 60 h, at 10 µM, stronger effect = lower value
[5] = growth suppression of PTEN-deleted HCT116, pilot screen, cell-based, HCT116 clonal line, CellTiter-Glo (AID 824;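 active means viability at or below 27.92% in each of two runs, the all-compound median minus 4 SD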;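 further: 0% = 20 µM Hyamine control and 100% = vehicle cell control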); conditions: 60 h, at 10 µM, stronger effect = lower value
[6] = inhibitors of the yeast RAM network, pilot screen, dse1pr::URA3 reporter, 5-FOA selection (AID 869;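 active means inhibition over a set limit, the all-compound mean plus 3 SD, in both replicate runs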;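 further: 0% = DMSO wells with no growth and 100% = 10 µM 1-NA-PP1 with full growth; RAM network block rescues cells from 5-FOA so hits raise OD615 growth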); conditions: S. cerevisiae dse1pr::URA3 5-FOA growth, OD615, 2 d; at 10 µM; stronger effect = higher value; strain carries analog-sensitive mutant Cbk1 kinase
[7] = RAM signaling pathway blockade in yeast – S. cerevisiae, Pdr1DBD-CYC8 efflux-inhibited sensitized strain, primary screen (AID 1298;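 active means RAM network inhibition above 8.4% in each of two replicates, 3 SD over the compound average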;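 further: 0% = DMSO untreated cells without growth and 100% = 10 µM 1-NA-PP1 full growth; higher means more yeast growth rescued from 5-FOA killing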); conditions: S. cerevisiae cbk1-as DSE1-URA3 strain, 5-FOA growth OD615, 2 d; at 50 µM; stronger effect = higher value

SMILES	growth inhibition [1]	growth inhibition [2]	viability increase [3] [%]	viability [4]	viability [5]	inhibition [6] [%]	RAM network inhibition [7] [%]
COc1cc(Br)c(CC(=O)O)cc1OC	-24.6%	-13.7%	-0.03	98.2%	97.1%	2.38	3.76
CC(=O)C1=C(C)N=c2s/c(=C/c3ccc4c(c3)OCO4)c(=O)n2C1c1ccc(N(C)C)cc1 (configuration not stated)	-9.92%	-9.9%	-1.24	93.2%	89.5%	1.13	4.19
COc1ccc(Cl)cc1C(=O)NCC(C)C	6.51%	8.17%	-0.38	95.7%	90.4%	2.71	4.05
CCSc1nc2c([nH]c3ccccc32)c(=O)n1C	-14.2%	-9.45%	-4.7	105%	100%	3.67	0.53
CC(=O)Nc1ccc(S(=O)(=O)N2CCSCC2)cc1	-14.7%	-27.7%	-2.25	98.6%	98.5%	1.88	3.21
CCn1c(=NC(=O)CN2C(=O)CCC2=O)sc2c(C)cc(C)cc21	-13.1%	-2.35%	-4.23	92.2%	91.2%	0.505	6.51
CCOC(=O)c1ccc(Nc2cc(C)nc3nc(C)nn23)cc1	-5.61%	4.27%	-4.45	103%	103%	0.015	1
CCOc1ccc(NC(=O)c2ccc(S(=O)(=O)N(C)C)cc2)cc1	-12.8%	-7.66%	0.26	102%	92.4%	1.32	1.71
Cc1cccc(OCC(=O)Nc2ccc3c(c2)OCO3)c1C	-5.98%	-2.99%	-0.26	103%	103%	1.77	7.79
COC(=O)c1cc(NC2c3ccccc3C(=O)N2c2cccnc2)cc(C(=O)OC)c1 (configuration not stated)	-10.2%	0.875%	-4.6	90.6%	91.4%	1.27	6.35
CCc1cc2c(=O)c(Oc3ccccc3F)c(C)oc2c(CN(C)C)c1O	-5.07%	9.37%	-7.21	95.2%	89.1%	3.73	6.03
Cn1c(C(=O)NC2CCCCC2)cc2c(=O)n(C)c3ccccc3c21	-10.6%	-6.48%	-1.7	88%	73.8%	1.46	4.6
CCOC(=O)c1ccc(NC(=O)c2nn(C)cc2Br)cc1	-7.53%	-10.1%	-1.34	101%	105%	0.925	6.88
O=C1N2CN(C(c3ccccc3)c3ccccc3)CN=C2SC1(CO)CO	-9.07%	-4.68%	-2.69	62.9%	74.8%	1.88	1.39
O=C(CSC1=NS(=O)(=O)c2ccccc21)Nc1ccccc1	56.7% (active)	96.9% (active)	-2.73	94.3%	104%	-0.07	-0.47
Cc1ccc2nc(NC(=O)CCNS(=O)(=O)c3cccs3)sc2c1	-5.57%	-7.59%	3.2	87%	71.7%	0.45	3.7
CCOC(=O)c1c(C)nc(-c2ccccc2)nc1NC(C)=O	-15.7%	-5.61%	-0.84	92%	89.5%	1.92	7.29
CCOC(=O)N1CCC(NC(=O)c2cnc3n(c2=O)CCS3)CC1	-1%	-6.85%	1.34	101%	100%	2.27	1.68

SMILES	growth inhibition [1]	growth inhibition [2]	viability increase [3] [%]	viability [4]	viability [5]	inhibition [6] [%]	RAM network inhibition [7] [%]
O=C(CSc1nc2c(c(=O)n1-c1ccc(Cl)cc1)SCC2)NCc1ccco1	-4.73%	-0.115%	-4.49	86.2%	89%	0.225	4.2
CCOC(=O)CSC1=C(C#N)C(c2ccc(C)s2)CC(=O)N1 (configuration not stated)	-9.3%	-13.3%	-5.84	15.9% (active)	16% (active)	1.54	0.22
COC(=O)c1ccccc1NC(=O)CSc1nccn1C	-3.94%	2.94%	-0.69	93.1%	92.2%	1.27	2.31
CCOCCCNC(=O)C(NC(=O)c1cnccn1)c1ccc(OC)cc1 (configuration not stated)	-8.29%	-6.63%	1.76	102%	95.7%	1.81	2.15
Cn1c(SCC(=O)NCC2CCCO2)nc2c([nH]c3ccccc32)c1=O (configuration not stated)	2.66%	-9.87%	-5.32	90.5%	91.7%	0.065	2.79
CCc1nnc(NC(=O)CSc2nc3c(c(=O)n2CC)SC(C)C3)s1 (configuration not stated)	3.12%	-4.29%	-0.18	99.2%	93.1%	3.99	6.11
Nc1c(S(=O)(=O)c2ccccc2)c2nc3ccccc3nc2n1/N=C/c1ccco1	-7.84%	-8.93%	-5.63	51.5%	52%	2.34	4.98
CC(=O)Nc1ccc(OCC=C(Cl)Cl)cc1	2.81%	5.66%	1.02	97.2%	102%	0.805	1.16
O=C(NCCCn1ccnc1)c1cc(C2CC2)on1	-14.9%	-11.1%	0.19	105%	103%	1.95	6.12
CN1/C(=C/C=N/n2cnnc2)C(C)(C)c2ccccc21	-6.3%	-17.9%	-0.78	98%	93.2%	0.465	3.01
C/C(NCCN1CCOCC1)=C(\C#N)C(N)=O	-3.8%	-6.1%	-0.51	105%	97.6%	0.795	7.19
COc1ccccc1N1CCN(CCCC(=O)c2ccc(F)cc2)CC1	-11.5%	1.04%	-0.78	80.6%	88.9%	2.29	-0.89
CCOC(=O)C1CCCN(c2c(Nc3cccc(C)c3)c(=O)c2=O)C1 (configuration not stated)	-6.7%	2.08%	-2.71	104%	93.2%	-0.555	2.72
Cc1ccccc1CNc1nc(N)n(-c2ccccc2)n1	-0.29%	2.71%	-1.74	104%	98.1%	0.48	4.87
CCn1ccnc1C(O)c1cccc(OC)c1OC (configuration not stated)	-8.24%	-3.01%	-0.74	108%	96.3%	2.75	3.57
O=C(CN1C(=O)CSc2ncccc21)N1CCOCC1	7%	-0.87%	-0.22	97.9%	101%	-0.115	7.38
COc1ccc(NC(=O)CN2CC(c3ccccc3)CC2=O)cc1OC (configuration not stated)	-17.9%	-15.6%	-1.08	104%	95.1%	0.27	2.86
O=C(Nc1ccccc1)OCCOc1ccccc1	-9.16%	4.62%	2.54	91.7%	100%	2.92	1.95

Reference: PubChem BioAssay
